Rows were chosen to be rich in hits. Some 9.6% of all compounds tested hit in one or more screens of this group.
TNAP act hiacc: TNAP (human) activation, high acceptor; purified TNAP, CDP-star luminescence, 1 M DEA, 30 min; hits give high values; 0 = EDTA background, 1 = DMSO-only activity; activation factor at 20 µM; 200,000 tested, under 10 active; AID 1136;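 active = activation factor at least 2 at 20 µM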
Target sequence (P05186 whole entry, looked up): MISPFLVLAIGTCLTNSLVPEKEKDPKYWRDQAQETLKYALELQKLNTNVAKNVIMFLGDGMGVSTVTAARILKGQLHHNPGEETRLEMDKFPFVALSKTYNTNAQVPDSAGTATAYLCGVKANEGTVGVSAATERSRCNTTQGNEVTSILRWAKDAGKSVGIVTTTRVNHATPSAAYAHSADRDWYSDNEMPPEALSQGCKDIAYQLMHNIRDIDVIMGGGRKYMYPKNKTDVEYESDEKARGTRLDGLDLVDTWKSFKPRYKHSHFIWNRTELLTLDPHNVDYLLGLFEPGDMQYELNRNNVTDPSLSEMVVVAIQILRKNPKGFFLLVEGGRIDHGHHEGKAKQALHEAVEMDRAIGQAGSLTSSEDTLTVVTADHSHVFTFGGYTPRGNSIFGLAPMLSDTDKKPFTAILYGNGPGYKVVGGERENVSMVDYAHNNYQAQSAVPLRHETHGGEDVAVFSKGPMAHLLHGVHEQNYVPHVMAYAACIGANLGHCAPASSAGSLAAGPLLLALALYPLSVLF
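Assay system: human TNAP; Input: enzyme diluted 1/800 final; Reagent: CDP-star luminogenic substrate at 100 µM final; Timing: 30 min, room temperature; Signal: luminescence; Evaluation: TNAP activation factor scaled between EDTA and DMSO control wells.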
HCT116 bCat-KO: beta-catenin-lacking colon tumor cell growth suppression | HCT116 beta-catenin knockout viability, CellTiter-Glo, 60 h; hits give low values | viability, % at 10 µM | 1.5% of 140,000 active | AID 818;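 active = viability at or under a set limit, the compound median less 4 SD, cut at about 6% in these data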
TNAP inh hiacc: inhibitors of human TNAP at high phosphate acceptor concentration; P05186; purified TNAP, CDP-star luminescence, 1 M DEA; inhibition, % at 20 µM; 0.03% of 200,000 active; AID 1135;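 active = over 50% inhibition of tissue-nonspecific alkaline phosphatase at 20 µM in the single-dose screen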
TNAP inh no acc: TNAP (human) inhibition, acceptor-free conditions. purified TNAP, CDP-star luminescence, 30 min. inhibition, % at 20 µM. 0.26% of 200,000 active;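 active = tissue-nonspecific alkaline phosphatase inhibition above about 50% at 20 µM in the single-dose screen, limit read from the data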
L major viab: reduces viability of Leishmania major promastigotes | resazurin fluorescence viability | inhibition, % at 10 µM | 9% of 200,000 active | AID 1063; in the data active = inhibition above about 50%;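 also: promastigotes grown with compound for 44 hours at 28 °C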
HCT116 PTEN-null: PTEN-deleted cell growth suppression; 1.2% of 140,000 active; HCT116 PTEN-null viability, CellTiter-Glo, 60 h; hits give low values; AID 827; viability, % at 10 µM;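 active = viability at or below a set limit, 4 SD under the median of all tested compounds, cut at about 3.7% in these data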;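 also: PTEN knockout HCT116 line with beta catenin targeted HCT116 as companion control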
Numbers stand for hits; – = inactive; · = no result shown.

SMILES	TNAP act hiacc	HCT116 bCat-KO	TNAP inh hiacc	TNAP inh no acc	L major viab	HCT116 PTEN-null
O=C(Nc1ccc([N+](=O)[O-])cc1)c1nc[nH]c1C(=O)NC1CCCCC1	–	2.8	–	–	64	1.2
C=CCCCCCCCC(=O)OC	–	·	–	–	–	·
COc1ccc(N(C(=O)C(C)C)S(=O)(=O)c2cccs2)cc1	–	–	–	–	80	–
CCOc1cc(CNCCc2ccc(S(N)(=O)=O)cc2)ccc1OCc1ccccc1	–	–	–	–	100	–
CON1C(=O)C(=O)N(OC)C(C)(C)C1(C)C	–	–	–	–	–	–
CC1CCN(Cc2ccc(NC(=O)C3CCN(c4nnc(-n5cccc5)s4)CC3)cc2)CC1	–	–	–	–	92	–
O=C(N/N=C/c1ccco1)c1ccccc1OCc1ccccc1Cl	–	–	–	–	69	–
Cc1cccc(NC(=S)N(CCCN2CCCC2)Cc2cccn2Cc2ccc(Cl)cc2)c1	–	·	–	–	98	·
CCOC(=O)Cc1csc(NC(=O)Nc2cccc(Cl)c2)n1	–	–	–	–	–	–
CCN1CC(CN(C)Cc2nc(-c3ccc(OC)c4ccccc34)oc2C)CC1=O (stereo not given)	–	·	–	–	–	·
COc1ccc2cc(C(=O)C3CCCN(C(=O)c4cc5nc(C)cc(C)n5n4)C3)ccc2c1 (stereo not given)	–	·	–	–	–	·
CCn1c(SCC(=O)Nc2nc(-c3ccc(C)cc3)cs2)nnc1-c1ccccc1	–	–	–	–	–	–
COc1ccccc1C(C)NC(=O)CCOc1cccc(C)c1 (stereo not given)	–	·	–	–	–	·
O=C(Cc1ccccc1)NNc1c2ccccc2nc2ccccc12	–	·	–	–	–	·
O=C(COC(=O)c1ccc2c(c1)C(=O)N(Cc1ccncc1)C2=O)Nc1ccccc1[N+](=O)[O-]	–	–	–	–	54.4	–
CC1CCC(C(C)C)C(OC(=O)C[n+]2cc(-c3ccc(Cl)cc3)n3c2CCCCC3)C1 (stereo not given)	–	·	–	–	100	·
Cc1ccc(-c2[nH]c3ccccc3c2SCCNC(=O)c2ccc(S(=O)(=O)N3CCOCC3)cc2)cc1	–	0.8	–	–	99.5	0.8
Cc1cc(Cl)ccc1OCC(=O)NCCCn1ccnc1	–	–	–	–	–	–
CCn1c(=O)cc(SCC(=O)Nc2cccc(C)n2)c2ccccc21	–	·	–	–	–	·
CCO/C=C/C(O)(CNC(=O)c1ccc(C(C)(C)C)cc1)C(F)(F)F (stereo not given)	–	–	–	–	–	–
CSc1cccc(CN2CCN(Cc3ccc(F)c(F)c3)C(CCO)C2)c1 (stereo not given)	–	·	–	–	79	·
Cc1ccc(SCC(=O)Nc2ccc(N3CCN(C)CC3)c(F)c2)c(C)c1	–	·	–	–	100	·
CN1CCN(c2ccc(Cl)cc2NC(=O)c2cccc(S(=O)(=O)N(C)C)c2)CC1	–	–	–	–	99	–
COC(=O)c1ccc(NC(=S)N2CCN(Cc3ccccc3OC)CC2)cc1	–	·	–	–	–	·
CSc1cccc(CN2CCCC(CNC(=O)c3ccc(F)cc3)C2)c1 (stereo not given)	–	·	–	–	77	·
SMILES	TNAP act hiacc	HCT116 bCat-KO	TNAP inh hiacc	TNAP inh no acc	L major viab	HCT116 PTEN-null
Cc1cccc(C2CC(c3ccc(F)cc3)Nc3nc(N)nn32)c1 (stereo not given)	–	–	–	–	93	–
Cc1c(C)n(Cc2ccccc2)c2ccc(C(=O)OCCN(C)C)cc12	–	·	–	–	100.2	·
CC(C)Cc1cc(C(=O)N2CCC(N3CCC(C(=O)NC4CC4)CC3)CC2)n[nH]1	–	·	–	92	–	·
Cc1ccc(C2CC(c3cccc(Cl)c3)n3nc(N)nc3N2)cc1 (stereo not given)	–	–	–	–	–	–
CN1C(=O)c2ccc(NC(=O)c3ccc(N4CCCCC4)c([N+](=O)[O-])c3)cc2C1=O	–	–	–	–	–	–
O=C(NC1CCCCC1)[C@H](CSCc1ccccc1)N1Cc2ccccc2C1=O	–	–	–	–	–	–
CCOC(=O)c1csc(NC(=O)Nc2cccc(Cl)c2)n1	–	–	–	–	87	–
Cc1ccc(-c2nc3ncccc3o2)cc1NC(=O)c1cccs1	–	·	–	–	95	·
N#C/C(=C/c1cccs1)c1nc2ccccc2[nH]1	–	–	–	–	85	–
c1ccc2c(Nc3ccc4c(c3)OCCO4)c3c(nc2c1)CCCC3	–	·	–	–	98.9	·
COC(=O)NCC(c1ccco1)N1CCN(c2ccc(OC)cc2)CC1 (stereo not given)	–	·	–	–	–	·
S=C(NCC1CCCO1)Nc1ccccc1 (stereo not given)	–	·	–	–	–	·
C=CCNCCOCCOc1ccc(C)cc1[N+](=O)[O-]	–	–	–	–	81	–
COc1ccccc1NS(=O)(=O)c1cc(NC(=O)CC(C)(C)C)ccc1N1CCOCC1	–	·	–	–	98	·
CCc1cccc(NC(=O)CSc2nc3c(c(=O)[nH]2)CCCC3)c1	–	–	–	–	–	–
COc1ccc(NS(=O)(=O)c2cc(NC(=O)C3CC3)ccc2N2CCOCC2)cc1	–	·	–	–	–	·
COc1cccc(-c2cc(C(=O)Nc3cc(OC)c(OC)c(OC)c3)no2)c1	–	–	–	–	51	–
Cn1c(SCC(=O)N2c3ccccc3Sc3ccccc32)nc2ccccc21	–	–	–	–	–	–
Cc1cc(Br)ccc1NC(=O)CNC(=O)CN1C(=O)NC2(CCCCCC2)C1=O	–	–	–	–	–	–
Cc1cc(C)cc(N(CC(=O)N/N=C/c2ccncc2)S(=O)(=O)c2ccccc2)c1	–	–	–	–	75	–
CCCCN1/C(=C/c2ccc3ccccc3[n+]2CC)Sc2ccccc21	–	·	–	–	100	·
COc1ccc(-c2csc3nc(-c4cccnc4)nc(Cl)c23)cc1OC	–	–	–	–	54	–
Cc1ccc(C(=O)N2CC(C)SC2=Nc2cccc(S(=O)(=O)N(C)C)c2)cc1 (stereo not given)	–	–	–	–	95	–
Cc1ccccc1OCCC(=O)Nc1ccc(F)c(Cl)c1	–	–	–	–	68	–
O=C(c1ccc(NC(=S)NCc2ccco2)cc1)N1CCOCC1	–	·	–	–	–	·
COc1ccc(NC(=O)NCCN2CCc3ccccc3C2)cc1	–	–	–	–	–	–
